KCNK9 block: human KCNK9 channel inhibition. B-score at 10 µM. HEK293 KCNK9, FluxOR thallium flux fluorescence; active compounds read low. 310,000 tested, 1.2% active. Q9NPC2;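 active means ratio B-score over 3 SD below the library mean, with starting fluorescence within 5 SD of its mean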;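 further: negative B-score means less thallium flux so channel inhibition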
Target sequence (Q9NPC2 whole entry, looked up): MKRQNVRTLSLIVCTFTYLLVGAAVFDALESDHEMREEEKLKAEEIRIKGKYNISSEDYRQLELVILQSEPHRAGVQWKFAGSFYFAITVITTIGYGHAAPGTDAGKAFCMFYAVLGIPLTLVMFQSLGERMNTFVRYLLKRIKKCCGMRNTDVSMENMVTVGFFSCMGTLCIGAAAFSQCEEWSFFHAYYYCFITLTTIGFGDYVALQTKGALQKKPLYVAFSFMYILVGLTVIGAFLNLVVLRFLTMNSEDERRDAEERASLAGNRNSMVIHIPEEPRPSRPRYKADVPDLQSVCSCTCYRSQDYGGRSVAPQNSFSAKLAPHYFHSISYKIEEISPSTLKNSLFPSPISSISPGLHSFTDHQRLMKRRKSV
KCNK3 inh: human KCNK3 channel inhibition, primary screen. O14649. CHO-KCNK3 thallium flux, FluxOR fluorescence; active compounds read low. B-score at 10 µM. 340,000 tested, 0.84% active. AID 602410;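 active means B-score under library mean minus 4 SD, starting fluorescence ratio at most library mean plus 5 SD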;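 further: more negative B-score means stronger inhibition of thallium flux through KCNK3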
KCNQ1 act: human KCNQ1 channel potentiation or activation; CHO-K1 KCNQ1, thallium flux FluxOR fluorescence; active compounds read high; B-score at 10 µM; 310,000 tested, 0.35% active; AID 2648;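 active means fluorescence ratio B-score, a plate-corrected score, at least three library SD, with initial intensity B-score within 5 SD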
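assay system = CHO-K1 cells stably expressing KCNQ1 | medium = assay buffer, equal DMSO in all wells | timing = 37 °C overnight plating, 90-min dark dye load, 20-min compound pretreatment | measured by = kinetic FluxOR thallium fluorescence, 10-s 1-Hz baseline, 110-s post-stimulus read | measure = fluorescence change relative to baseline, converted to B score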
KCNQ1 inh: blocks the human KCNQ1 potassium channel; CHO-K1 KCNQ1, FluxOR thallium flux fluorescence; active compounds read high; P51787; 310,000 tested, 1.3% active; B-score at 10 µM; AID 2642;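 active means compounds whose thallium flux B-score, printed positive for inhibition, exceeds three library SD while starting fluorescence stays within three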;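 further: channel opened by potassium depolarization with thallium stimulus after 20 min compound exposure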
hERG rescue: compounds protecting human hERG from proarrhythmic drug block. Q12809. CHO-hERG, FluxOR thallium flux, dofetilide IC70 present. activation (rescue from dofetilide block), less the hit threshold, % at 10 µM. 310,000 tested, 0.51% active. AID 1511;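 active means activation above the mean of controls blocked by dofetilide plus 5 SD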;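 further: thallium influx through hERG after potassium depolarization seen as dye fluorescence rise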
Kir21 inh: inhibitors of mouse Kir2.1 inward-rectifier potassium channel; P35561; HEK293-Kir2.1, FluxOR thallium flux fluorescence; active compounds read low; B-score at 10 µM; 310,000 tested, 0.85% active;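 active means fluorescence ratio B-score at or below minus 3 SD of library scores, with starting-brightness B-score within 2 SD, cut at about -4.2 in these data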;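 further: channel flux triggered by added potassium and thallium sulfate stimulus; B-score of peak minus minimum fluorescence over baseline after thallium stimulus; more negative B-score means stronger Kir2.1 block with less thallium influx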
* marks the source's active call; other numbers are inactive results; i = inactive; / = not tested or not shown. Compounds with a hit are over-represented: about 3.7% of the library has one in this group of screens.

SMILES	KCNK9 block	KCNK3 inh	KCNQ1 act	KCNQ1 inh	hERG rescue	Kir21 inh
Cc1cccn2c(=O)c3cc(C(=O)N4c5ccccc5CC4C)n(C)c3nc12 (centres undefined)	i	i	i	i	9.2*	-0.59
Cc1nc(NCCc2ccccc2)c2nnn(Cc3ccccc3Cl)c2n1	i	i	i	i	-4	0.29
CCc1ccc(-c2cc(C)no2)cc1S(=O)(=O)N1CCN(c2ccccc2)CC1	i	i	i	6*	-11	0.88
COC(=O)c1cc(OC)c(OC)cc1NC(=O)c1ccccc1C	i	i	i	i	-22	0.9
O=C1NC(=O)/C(=C/c2ccc(-c3cccc([N+](=O)[O-])c3)o2)S1	i	i	i	12*	-6	0.01
COc1ccc(NC(=S)NNc2ccc(C(=O)O)cc2)cc1	i	i	i	i	0	-2.1
N#C/C(=C\c1cccnc1)C(=O)Nc1cccc(Cl)c1	i	i	i	i	8.5*	-2.5
CNS(=O)(=O)c1cnccc1N1CCN(c2cccc(Cl)c2)CC1	i	i	i	i	-9	0.08
O=C(c1cc2ccccc2oc1=O)N(c1ccc(Cl)cc1)C1C=CS(=O)(=O)C1 (centres undefined)	i	i	i	i	-8	-0.95
O=C(Nc1ccc(C(O)(C(F)(F)F)C(F)(F)F)cc1)c1ccc(Cl)c([N+](=O)[O-])c1	i	i	i	6*	-50	-1.5
COc1ccc(N2CC(C(=O)NC3CCSC3=O)CC2=O)cc1 (centres undefined)	i	i	i	i	-11	-1.8
O=C(NC(=S)N1CCCC(C(F)(F)F)C1)c1ccc(F)cc1 (centres undefined)	i	i	13*	i	11*	0.59
O=[N+]([O-])c1cc(N=Nc2ccc3ccccc3c2)ccc1O	i	i	i	i	-5	0.65
CCCN(Cc1ccccc1)C(=S)Nc1ccc(F)cc1	i	i	i	i	-14	-0.02
O=[N+]([O-])c1ccc2[nH]c(=S)sc2c1	/	i	/	/	/	/
O=C(COC(=O)/C=C/c1cccc(C(F)(F)F)c1)NCc1cccs1	/	i	/	/	/	/
COc1ccccc1C(=O)NNC(=O)C(=O)NC1CCCCC1	i	i	20*	i	21*	0.59
Cc1ccccc1OCC(=O)NCCC1=CCCCC1	i	i	i	i	-6	-5.4*
Cc1ccc(NC(=O)CN2CCN(Cc3ccccc3)CC2)cc1Cl	i	i	i	i	-5	-1.9
COc1cccc(CNCc2ccc(OC)c3ccccc23)c1OC	i	i	i	i	-10	-1.1
O=C(c1ccc(S(=O)(=O)N2CCCC2)cc1)N1CCN(c2cccc(Cl)c2)CC1	i	i	9*	i	-12	0.74
COc1ccc(CNC(=O)C2CCN(S(=O)(=O)N3CCCCC3)CC2)c(OC)c1	i	i	i	i	-7	0.1
N#CC(C#N)=C1C=CC=CN1/C(=C\c1ccccc1)C(=O)c1cccs1	i	i	i	i	-25	-5*
CCOC(=O)Cn1c(S(=O)(=O)Cc2ccc(Cl)cc2)nc(-c2ccccc2)c1-c1ccccc1	-6.8*	i	i	i	-12	-1.3
O=C(Nc1ccc([N+](=O)[O-])cc1)Nc1ccc(Cl)cc1F	i	i	i	14*	-16	-0.52
SMILES	KCNK9 block	KCNK3 inh	KCNQ1 act	KCNQ1 inh	hERG rescue	Kir21 inh
COc1cc(CNCCc2ccccc2)ccc1OCc1ccc(Cl)nc1	i	i	i	i	-11	-6.4*
CC(NC(=S)NCCc1ccccc1)C(c1cccs1)N1CCN(Cc2ccccc2)CC1 (centres undefined)	i	i	i	6*	-12	-0.21
CC(C)[C@H](NC(=O)OC(C)(C)C)c1nnc(S(=O)(=O)Cc2c(F)cccc2Cl)o1	i	i	i	i	-17	-4.4*
Cc1ccccc1S(=O)(=O)c1c(C)cc(C)n(C(C)C)c1=O	i	i	i	i	-7	-4.4*
COC(=O)C1=C(C)N=C2SCCC(=O)N2C1/C=C/c1ccccc1 (centres undefined)	i	-8.9*	i	i	-6	0.06
CN(C)CCN=Cc1c(O)n(Cc2ccccc2)c(=O)c2ccccc12	i	i	i	i	-9	-3
COc1ccc(C(=O)C(OC(=O)c2ccc(C)c(NC(C)=O)c2)c2ccccc2)cc1 (centres undefined)	i	i	i	i	-16	2.8
Cc1cnnn1-c1ccc(C(=O)CCl)cc1	i	i	i	6*	-24	0.47
COc1ccc(NC(=S)NNc2ccc([N+](=O)[O-])cc2S(=O)(=O)Nc2ccc(C)cc2C)cc1	i	i	i	7*	-25	-0.53
COc1ccccc1CCNCc1ccc(OC)c(OCc2ccccc2)c1	i	i	i	i	-24	-8.5*
CCOc1cccc(C(=O)Nc2cccc(-c3nnc(-c4ccc(C)cc4)o3)c2)c1	i	i	i	i	-10	0.46
Clc1ccc(Nc2ccc(Cl)nn2)cc1	i	i	i	i	5.9*	0.7
O=C(CN(Cc1ccc(F)cc1)C(=O)CNS(=O)(=O)c1ccccc1)NCc1ccco1	i	i	i	i	-3	0.6
O=C(NN=C1CCCC1)c1[nH]c2ccc(Cl)cc2c1-c1ccccc1	i	i	i	6*	-10	-1.8
Cc1ccc(Cn2c(O)c(N=NC(=S)Nc3ccccc3F)c3ccccc32)cc1	i	i	i	i	18*	0.56
Cc1ccc(Cl)cc1N1CCN(C(=O)C2(S(=O)(=O)c3ccc(Cl)cc3)CC2)CC1	i	i	i	6*	-11	1.3
CCOC(=O)C1=C(C)OC(N)=C(C#N)C1c1cc(Cl)c(OCC(N)=O)c(OC)c1 (centres undefined)	i	i	i	i	-7	-1.3
CCOC(=O)CC1COCCN1Cc1cn(C)nc1-c1ccccc1F (centres undefined)	i	i	i	i	-16	-0.18
CCOC(=O)Cn1c(=N)n(CCOc2ccc3ccccc3c2)c2ccccc21	i	i	i	i	-18	-11*
COc1cccc(/C=N/NC(=O)C(=O)Nc2ccccc2OC(F)(F)C(F)F)c1O	i	i	i	i	-5	-0.01
CCOn1c(=O)c(-c2cccs2)[n+]([O-])c2ccccc21	i	i	i	i	-4	-1.9
CCN1CCc2c(sc(NC(=O)c3ccc(S(=O)(=O)N4CCCCCC4)cc3)c2C(=O)NC)C1	i	i	i	i	-7	-0.95

Screening results as filed in PubChem BioAssay.
